# According to ChEMBL document CHEMBL3352772, “2-Pyridyl thiazoles as novel anti-Trypanosoma cruzi agents: structural design, synthesis and pharmacological evaluation” (Eur J Med Chem, 2014):
# Legend:
# [1] = test system: HepG2; assay: Cytotoxicity against human HepG2 cells after 48 hrs by; format: cell-based; conditions: HepG2, 48 h
# In short: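 HepG2 cells in supplemented Eagle's MEM, 3000 cells/well, plated onto predispensed compounds. Incubated 48 h at 37 °C, 80% humidity, 5% CO2. Viability read by CellTiter-Glo luminescence.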
# [2] = test system: Trypanosoma cruzi; assay: Antitrypanosomal activity against trypomastigote forms of Trypanosoma cruzi Y infected in LLC-MK2 cells assessed as reduction in viable parasites after 24 hrs by Neubauer chamber counting method; format: functional, organism-based; conditions: LLC-MK2, 24 h
# In short: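 Bloodstream trypomastigotes (Y strain) taken from supernatants of infected LLC-MK2 cells kept in RPMI-1640 with 10% FBS and gentamycin at 37 °C, 5% CO2. Plated at 4×10^5 cells/well with five concentrations of inhibitor in DMSO. Incubated 24 h at 37 °C, 5% CO2. Motile parasites counted in a Neubauer chamber. % inhibition taken against untreated cultures; IC50 from non-linear regression.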
# [3] = molecular target: Cruzipain (Trypanosoma cruzi) (UniProt P25779); assay: Inhibition of recombinant Trypanosoma cruzi cruzain using Z-Phe-Argaminomethylcoumarin as fluorogenic substrate preincubated at 100 uM for 10 mins before substrate addition by fluorimetry
# In short: (§1)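 Recombinant cruzain at 0.5 nM in 0.1 M sodium acetate pH 5.5 with 5 mM DTT and 0.01% Triton X-100. Compound pre-incubated with enzyme 10 min at a single screening concentration. […] Fluorescence followed 5 min at ex 340/em 440 nm. Activity relative to DMSO control; at least two independent experiments in triplicate.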
# [4] = test system: Trypanosoma cruzi; assay: Trypanocidal activity against epimastigote forms of Trypanosoma cruzi Y assessed as reduction in viable parasites after 11 days by Neubauer chamber counting method; format: functional, organism-based; conditions: 264 h
# In short: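 Y-strain epimastigotes grown at 26 °C in LIT medium with 10% FBS, hemin, R9 and gentamycin. Seeded at 10^6 cells/well and exposed in triplicate to 1.23, 3.70, 11.11, 33.33 and 100 µg/mL inhibitor in DMSO. Incubated 11 days at 26 °C. Viable parasites counted in a Neubauer chamber against untreated culture. IC50 from non-linear regression; experiment run in duplicate.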
# [5] = molecular target: Cruzipain (Trypanosoma cruzi, UniProt P25779); assay: Inhibition of recombinant Trypanosoma cruzi cruzain using Z-Phe-Argaminomethylcoumarin as fluorogenic substrate preincubated for 10 mins before substrate addition by fluorimetry
# In short: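 IC50 against recombinant cruzain (0.5 nM) in 0.1 M sodium acetate pH 5.5, 5 mM DTT, 0.01% Triton X-100. At least seven inhibitor concentrations, each pre-incubated 10 min with enzyme. Z-FR-AMC at 2.5 µM, fluorescence ex 340/em 440 nm followed 5 min. Two independent experiments in triplicate, normalized to DMSO control.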
# [6] = molecular target: Cruzipain (Trypanosoma cruzi) (UniProt P25779); assay: Inhibition of recombinant Trypanosoma cruzi cruzain using Z-Phe-Argaminomethylcoumarin as fluorogenic substrate preincubated at 75 uM for 10 mins before substrate addition by fluorimetry; in short: as §1
# [7] = molecular target: Cruzipain (Trypanosoma cruzi) (UniProt P25779); assay: Inhibition of recombinant Trypanosoma cruzi cruzain using Z-Phe-Argaminomethylcoumarin as fluorogenic substrate preincubated at 50 uM for 10 mins before substrate addition by fluorimetry; in short: as §1
# Sequence of Cruzipain (Trypanosoma cruzi) (P25779 123-467 limits assumed): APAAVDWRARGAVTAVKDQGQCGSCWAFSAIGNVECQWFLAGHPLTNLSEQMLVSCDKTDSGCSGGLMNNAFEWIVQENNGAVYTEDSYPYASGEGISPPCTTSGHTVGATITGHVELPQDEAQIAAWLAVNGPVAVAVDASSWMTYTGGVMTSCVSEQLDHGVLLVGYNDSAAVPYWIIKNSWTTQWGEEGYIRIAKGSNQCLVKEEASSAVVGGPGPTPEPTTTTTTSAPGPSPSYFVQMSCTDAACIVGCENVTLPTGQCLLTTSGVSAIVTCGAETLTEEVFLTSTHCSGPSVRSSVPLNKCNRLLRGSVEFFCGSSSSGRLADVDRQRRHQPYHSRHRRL
# Sequence of Cruzipain (P25779 whole entry): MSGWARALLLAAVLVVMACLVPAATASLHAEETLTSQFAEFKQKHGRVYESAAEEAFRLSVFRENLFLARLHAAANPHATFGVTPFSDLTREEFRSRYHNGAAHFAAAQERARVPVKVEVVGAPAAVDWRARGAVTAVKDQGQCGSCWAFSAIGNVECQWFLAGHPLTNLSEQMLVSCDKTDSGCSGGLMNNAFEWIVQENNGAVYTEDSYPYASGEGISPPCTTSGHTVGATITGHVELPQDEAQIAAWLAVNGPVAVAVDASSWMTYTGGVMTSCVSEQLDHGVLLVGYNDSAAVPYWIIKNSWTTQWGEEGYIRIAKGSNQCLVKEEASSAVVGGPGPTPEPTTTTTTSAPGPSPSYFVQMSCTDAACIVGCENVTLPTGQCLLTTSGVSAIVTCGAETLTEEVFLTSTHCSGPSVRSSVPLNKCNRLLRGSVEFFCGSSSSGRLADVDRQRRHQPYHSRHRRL
IC50 [2],inhibition [3],IC50 [5],inhibition [6],inhibition [7],Compound,IC50 [1],IC50 [4]
2.3 µM,27%,,,,C/C(=N\Nc1nc(-c2ccc(Br)cc2)c(C)s1)c1ccccn1,85.1 µM,2.3 µM
2.8 µM,5%,,,,C/C(=N\NC(N)=S)c1ccccn1,,4.5 µM
1.9 µM,81%,4.8 µM,,,C/C(=N\Nc1nc(-c2ccc(Cl)cc2Cl)cs1)c1ccccn1,100 µM,14.9 µM
5.4 µM,,,9%,,C(=N\Nc1nc(-c2ccccc2)cs1)/c1ccccn1,100 µM,8.3 µM
2 µM,94%,0.01 µM,,,C/C(=N\Nc1nc(-c2ccc3ccccc3c2)cs1)c1ccccn1,100 µM,4.1 µM
3.8 µM,,,-1%,,Clc1ccc(-c2csc(N/N=C/c3ccccn3)n2)cc1,100 µM,3.8 µM
1.1 µM,93%,1.3 µM,,,C/C(=N\Nc1nc(-c2ccccc2)cs1)c1ccccn1,91.2 µM,2.7 µM
74.2 µM,85%,1.3 µM,,,O=[N+]([O-])c1cccc(-c2csc(N/N=C/c3ccccn3)n2)c1,100 µM,2.5 µM
17.3 µM,1%,,,,N/C(S)=N/N=C/c1ccccn1,,120 µM
2.1 µM,95%,0.04 µM,,,COc1ccc(-c2csc(N/N=C(\C)c3ccccn3)n2)cc1,100 µM,14.7 µM
2.1 µM,-8%,,,,C/C(=N\Nc1nc(-c2ccc(Br)cc2)cs1)c1ccccn1,100 µM,2.1 µM
16.8 µM,23%,,,,Cc1ccc(-c2csc(N/N=C/c3ccccn3)n2)cc1,100 µM,3.8 µM
1.2 µM,,,0%,,Clc1ccc(-c2csc(N/N=C/c3ccccn3)n2)c(Cl)c1,100 µM,4.8 µM
153 µM,12%,,,,O=[N+]([O-])c1ccc(-c2csc(N/N=C/c3ccccn3)n2)cc1,100 µM,4.4 µM
3.8 µM,89%,0.3 µM,,,C/C(=N\Nc1nc(-c2ccc(F)cc2)cs1)c1ccccn1,91.2 µM,2.8 µM
2.1 µM,3%,,,,C(=N\Nc1nc(-c2ccc3ccccc3c2)cs1)/c1ccccn1,100 µM,8.3 µM
3.9 µM,,,10%,,C/C(=N\Nc1nc(-c2cccc([N+](=O)[O-])c2)cs1)c1ccccn1,100 µM,2.4 µM
72.7 µM,,,,22%,Fc1ccc(-c2csc(N/N=C/c3ccccn3)n2)cc1,18.2 µM,3.5 µM
2.6 µM,10%,,,,Cc1sc(N/N=C/c2ccccn2)nc1-c1ccc(Br)cc1,100 µM,18.3 µM
3.1 µM,89%,0.4 µM,,,C/C(=N\Nc1nc(-c2ccc(Cl)c(Cl)c2)cs1)c1ccccn1,100 µM,5 µM
2.2 µM,86%,9.5 µM,,,Brc1ccc(-c2csc(N/N=C/c3ccccn3)n2)cc1,100 µM,2.2 µM
36.7 µM,,,11%,,C/C(=N\Nc1nc(-c2ccc([N+](=O)[O-])cc2)cs1)c1ccccn1,100 µM,5.2 µM
1.2 µM,21%,,,,Clc1ccc(-c2csc(N/N=C/c3ccccn3)n2)cc1Cl,100 µM,4 µM
4.8 µM,,,20%,,COc1ccc(-c2csc(N/N=C/c3ccccn3)n2)cc1,100 µM,5.6 µM
2.1 µM,-3%,,,,C/C(=N/Nc1nc(-c2ccc(Cl)cc2)cs1)c1ccccn1,100 µM,2.5 µM
1.7 µM,90%,0.4 µM,,,C/C(=N\Nc1nc(-c2ccc(C)cc2)cs1)c1ccccn1,100 µM,2.5 µM
